In ChEMBL document CHEMBL2380295, “Structure-activity studies on the side chain of a simplified analog of aplysiatoxin (aplog-1) with anti-proliferative activity” (Bioorg Med Chem, 2013):

Columns and labels:
[1] = Cytotoxicity against human Raji cells assessed as cell viability at 10^-6 M; type: cell-based; settings: read-out: Activity
[2] = Cytotoxicity against human Raji cells assessed as cell viability at 10^-7 M; type: cell-based; settings: read-out: Activity
Human gammaherpesvirus 4 [3] = test: Induction of EBV-early antigen expressed in human Raji cells at 10^-6 M after 48 hrs by immunofluorescence assay relative to control; type: organism-based; settings: human gammaherpesvirus 4, raji, 1 µM
Outline: (§1)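 Raji B-lymphoblastoid cells (5 × 10^5/mL) in RPMI 1640 with 10% FBS, with 4 mM sodium n-butyrate as synergist and test compound at 10^-7 or 10^-6 M (final DMSO 0.4%). Incubated 48 h at 37 °C under 5% CO2. Smears were stained by indirect immunofluorescence using NPC patient serum and FITC anti-human IgG. At least 500 cells counted; % EA-positive recorded; n = 3, SEM.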

Human gammaherpesvirus 4 [4] = test: Induction of EBV-early antigen expressed in human Raji cells at 10^-7 M after 48 hrs by immunofluorescence assay relative to control; type: organism-based; settings: human gammaherpesvirus 4, raji, 0.1 µM; outline: as §1
PC-3 = test: Growth inhibition of human PC3 cells after 48 hrs by sulforhodamine B assay; type: functional; settings: PC-3, 48 h
Outline: (§2)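 Yamori 39-line human cancer panel, NCI method with modifications. Cells plated in RPMI 1640 plus 5% FBS, attached overnight, then exposed 48 h to compound at 10^-8, 10^-7, 10^-6, 10^-5 and 10^-4 M. Sulforhodamine B staining read at 525 nm; % growth = 100[(T−T0)/(C−T0)] from duplicate-point averages, with T0 the time-zero absorbance. GI50 is the concentration giving 50.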

DU-145 = test: Growth inhibition of human DU145 cells after 48 hrs by sulforhodamine B assay; type: functional; settings: DU-145, 48 h; outline: as §2
MKN-74 = test: Growth inhibition of human MKN74 cells after 48 hrs by sulforhodamine B assay; type: functional; settings: MKN-74, 48 h; outline: as §2
MKN-28 = test: Growth inhibition of human MKN28 cells after 48 hrs by sulforhodamine B assay; type: functional; settings: MKN-28, 48 h; outline: as §2
MKN-45 = test: Growth inhibition of human MKN45 cells after 48 hrs by sulforhodamine B assay; type: functional; settings: MKN-45, 48 h; outline: as §2
MKN-7 = test: Growth inhibition of human MKN7 cells after 48 hrs by sulforhodamine B assay; type: functional; settings: MKN-7, 48 h; outline: as §2
St-4 = test: Growth inhibition of human St-4 cells after 48 hrs by sulforhodamine B assay; type: functional; settings: St-4, 48 h; outline: as §2
[5] = Growth inhibition of human MKN1 cells after 48 hrs by sulforhodamine B assay; type: functional; settings: MKN-1, 48 h; outline: as §2
[6] = Growth inhibition of human RXF631L cells after 48 hrs by sulforhodamine B assay; type: functional; settings: RXF 631, 48 h; outline: as §2
ACHN = test: Growth inhibition of human ACHN cells after 48 hrs by sulforhodamine B assay; type: functional; outline: as §2
OVCAR-8 = test: Growth inhibition of human OVCAR8 cells after 48 hrs by sulforhodamine B assay; type: functional; settings: OVCAR-8, 48 h; outline: as §2
SK-OV-3 = test: Growth inhibition of human SKOV3 cells after 48 hrs by sulforhodamine B assay; type: functional; settings: SK-OV-3, 48 h; outline: as §2
OVCAR-5 = test: Growth inhibition of human OVCAR5 cells after 48 hrs by sulforhodamine B assay; type: functional; settings: OVCAR-5, 48 h; outline: as §2
OVCAR-3 = test: Growth inhibition of human OVCAR3 cells after 48 hrs by sulforhodamine B assay; type: functional; settings: OVCAR-3, 48 h; outline: as §2
OVCAR-4 = test: Growth inhibition of human OVCAR4 cells after 48 hrs by sulforhodamine B assay; type: functional; settings: OVCAR-4, 48 h; outline: as §2
DMS-114 = test: Growth inhibition of human DMS114 cells after 48 hrs by sulforhodamine B assay; type: functional; settings: DMS-114, 48 h; outline: as §2
LOX IMVI = test: Growth inhibition of human LOXIMVI cells after 48 hrs by sulforhodamine B assay; type: functional; outline: as §2
A549 = test: Growth inhibition of human A549 cells after 48 hrs by sulforhodamine B assay; type: functional; settings: A549, 48 h; outline: as §2
DMS-273 = test: Growth inhibition of human DMS273 cells after 48 hrs by sulforhodamine B assay; type: functional; settings: DMS-273, 48 h; outline: as §2
NCI-H460 = test: Growth inhibition of human NCI-H460 cells after 48 hrs by sulforhodamine B assay; type: functional; settings: NCI-H460, 48 h; outline: as §2
NCI-H226 = test: Growth inhibition of human NCI-H226 cells after 48 hrs by sulforhodamine B assay; type: functional; settings: NCI-H226, 48 h; outline: as §2
NCI-H522 = test: Growth inhibition of human NCI-H522 cells after 48 hrs by sulforhodamine B assay; type: functional; settings: NCI-H522, 48 h; outline: as §2
HCT-116 = test: Growth inhibition of human HCT116 cells after 48 hrs by sulforhodamine B assay; type: functional; settings: HCT-116, 48 h; outline: as §2
NCI-H23 = test: Growth inhibition of human NCI-H23 cells after 48 hrs by sulforhodamine B assay; type: functional; settings: NCI-H23, 48 h; outline: as §2
HCT-15 = test: Growth inhibition of human HCT15 cells after 48 hrs by sulforhodamine B assay; type: functional; settings: HCT-15, 48 h; outline: as §2
KM12 = test: Growth inhibition of human KM12 cells after 48 hrs by sulforhodamine B assay; type: functional; settings: KM12, 48 h; outline: as §2
HT-29 = test: Growth inhibition of human HT-29 cells after 48 hrs by sulforhodamine B assay; type: functional; settings: HT-29, 48 h; outline: as §2
SNB-78 = test: Growth inhibition of human SNB78 cells after 48 hrs by sulforhodamine B assay; type: functional; settings: SNB-78, 48 h; outline: as §2
[7] = Growth inhibition of human HCC2998 cells after 48 hrs by sulforhodamine B assay; type: functional; settings: HCC 2998, 48 h; outline: as §2
SF-539 = test: Growth inhibition of human SF539 cells after 48 hrs by sulforhodamine B assay; type: functional; settings: SF-539, 48 h; outline: as §2
SNB-75 = test: Growth inhibition of human SNB75 cells after 48 hrs by sulforhodamine B assay; type: functional; settings: SNB-75, 48 h; outline: as §2
SF-295 = test: Growth inhibition of human SF295 cells after 48 hrs by sulforhodamine B assay; type: functional; settings: SF-295, 48 h; outline: as §2
U-251 = test: Growth inhibition of human U251 cells after 48 hrs by sulforhodamine B assay; type: functional; settings: U-251, 48 h; outline: as §2
SF-268 = test: Growth inhibition of human SF268 cells after 48 hrs by sulforhodamine B assay; type: functional; settings: SF-268, 48 h; outline: as §2
MCF7 = test: Growth inhibition of human MCF7 cells after 48 hrs by sulforhodamine B assay; type: functional; settings: MCF7, 48 h; outline: as §2
MDA-MB-231 = test: Growth inhibition of human MDA-MB-231 cells after 48 hrs by sulforhodamine B assay; type: functional; settings: MDA-MB-231, 48 h; outline: as §2
[8] = Growth inhibition of human BSY1 cells after 48 hrs by sulforhodamine B assay; type: functional; settings: BSY-1, 48 h; outline: as §2
[9] = Growth inhibition of human HBC5 cells after 48 hrs by sulforhodamine B assay; type: functional; settings: HBC5, 48 h; outline: as §2
[10] = Growth inhibition of human HBC4 cells after 48 hrs by sulforhodamine B assay; type: functional; settings: HBC4, 48 h; outline: as §2
[11] = Octanol-water partition coefficient, log P of the compound by HPLC analysis; type: physicochemical
Outline: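 log P was estimated from HPLC retention, with column dead time measured using unretained formamide.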

[12] = biological target: T1, Protein kinase C delta type (Homo sapiens, UniProt Q05655); test: Inhibition of [3H]PDBu binding to PKCdelta-C1A domain peptide (unknown origin)
T1 sequence (Q05655 whole entry, the tested form may be a part): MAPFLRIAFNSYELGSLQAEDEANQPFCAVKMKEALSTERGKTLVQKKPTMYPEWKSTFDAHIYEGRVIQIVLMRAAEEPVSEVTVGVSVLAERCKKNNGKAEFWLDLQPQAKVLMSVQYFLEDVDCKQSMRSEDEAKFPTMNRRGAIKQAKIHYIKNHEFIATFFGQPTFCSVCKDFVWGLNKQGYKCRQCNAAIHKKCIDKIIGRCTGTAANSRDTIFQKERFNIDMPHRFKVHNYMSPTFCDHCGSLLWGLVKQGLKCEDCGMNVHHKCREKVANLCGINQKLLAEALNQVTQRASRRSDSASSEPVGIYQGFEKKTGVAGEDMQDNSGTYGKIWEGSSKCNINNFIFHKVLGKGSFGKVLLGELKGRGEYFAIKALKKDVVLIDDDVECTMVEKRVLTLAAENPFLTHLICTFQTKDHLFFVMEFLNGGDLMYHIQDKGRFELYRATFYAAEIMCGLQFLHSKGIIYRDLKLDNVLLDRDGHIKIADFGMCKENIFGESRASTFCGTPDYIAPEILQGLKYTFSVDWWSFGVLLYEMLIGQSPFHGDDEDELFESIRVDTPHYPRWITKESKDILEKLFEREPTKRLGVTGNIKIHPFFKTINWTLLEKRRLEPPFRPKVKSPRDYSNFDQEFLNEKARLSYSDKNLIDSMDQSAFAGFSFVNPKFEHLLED
Outline: (§3)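 Competitive [3H]PDBu binding used 14 or 40 nM PKCδ C1 peptide and 20 nM [3H]PDBu (19.6 Ci/mmol), in 50 mM Tris-maleate (pH 7.4 at 4 °C) with 50 µg/mL phosphatidylserine, 3 mg/mL bovine γ-globulin and varied inhibitor concentrations. IC50 was taken as 50% inhibition of specific binding. Ki was derived by the Sharkey–Blumberg method.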

[13] = biological target: T1, Protein kinase C delta type; test: Inhibition of [3H]PDBu binding to PKCdelta-C1B domain peptide (unknown origin); outline: as §3

In the case of CC(=O)Nc1ccc(O)cc1CCCC[C@@H]1C[C@@H]2C[C@@]3(O[C@H](CCC3(C)C)CC(=O)O[C@@H](CO)CC(=O)O2)O1, the viability at 1 µM [1] is reported as 60%, the viability at 0.1 µM [2] is reported as 60% and the Activity (Human gammaherpesvirus 4 [3]) is reported as 2.1%. The Activity (Human gammaherpesvirus 4 [4]) was 2%, the GI50 (PC-3) was > 100 µM and the GI50 (DU-145) was > 100 µM. The GI50 (MKN-74) was 70.8 µM, the GI50 (MKN-28) was 87.1 µM and the GI50 (MKN-45) was > 100 µM. The GI50 (MKN-7) was > 100 µM, the GI50 (St-4) was > 100000 nM and the GI50 [5] was > 100 µM. The GI50 [6] was > 100 µM, the GI50 (ACHN) was > 100 µM and the GI50 (OVCAR-8) was > 100 µM. For the same compound, the GI50 (SK-OV-3) was > 100 µM, the GI50 (OVCAR-5) was > 100 µM and the GI50 (OVCAR-3) was > 100 µM. The GI50 (OVCAR-4) was > 100 µM, the GI50 (DMS-114) was 55 µM and the GI50 (LOX IMVI) was 74.1 µM. The GI50 (A549) was > 100 µM, the GI50 (DMS-273) was 43.7 µM and the GI50 (NCI-H460) was > 100 µM. For the same compound, the GI50 (NCI-H226) was 53.7 µM, the GI50 (NCI-H522) was > 100 µM and the GI50 (HCT-116) was > 100 µM. For the same compound, the GI50 (NCI-H23) was > 100 µM, the GI50 (HCT-15) was > 100 µM and the GI50 (KM12) was > 100 µM. For the same compound, the GI50 (HT-29) was > 100 µM, the GI50 (SNB-78) was > 100 µM and the GI50 [7] was 72.4 µM. For the same compound, the GI50 (SF-539) was > 100 µM, the GI50 (SNB-75) was > 100 µM and the GI50 (SF-295) was 60.3 µM. For the same compound, the GI50 (U-251) was > 100 µM, the GI50 (SF-268) was > 100 µM and the GI50 (MCF7) was > 100 µM. The GI50 (MDA-MB-231) was > 100000 nM, the GI50 [8] was > 100 µM and the GI50 [9] was > 100 µM. The GI50 [10] was > 100000 nM, the logP [11] was 2.3 and the Ki [12] was 8.7 µM. It also gave a Ki [13] of 690 nM.
For CC1(C)CC[C@@H]2CC(=O)O[C@@H](CO)CC(=O)O[C@@H]3C[C@@H](CCCCc4ccc(I)c(O)c4)O[C@@]1(C3)O2, the viability at 1 µM [1] was 40%, the viability at 0.1 µM [2] was 50% and the Activity (Human gammaherpesvirus 4 [3]) was 2.3%. For the same compound, the Activity (Human gammaherpesvirus 4 [4]) was 2.1%, the GI50 (PC-3) was 3.09 µM and the GI50 (DU-145) was 11.7 µM. For the same compound, the GI50 (MKN-74) was 11.7 µM, the GI50 (MKN-28) was 0.617 µM and the GI50 (MKN-45) was 11.7 µM. For the same compound, the GI50 (MKN-7) was 13.5 µM, the GI50 (St-4) was 933 nM and the GI50 [5] was 11.2 µM. The GI50 [6] was 12 µM, the GI50 (ACHN) was 10 µM and the GI50 (OVCAR-8) was 16.2 µM. For the same compound, the GI50 (SK-OV-3) was 14.8 µM, the GI50 (OVCAR-5) was 4.47 µM and the GI50 (OVCAR-3) was 6.31 µM. It also gave a GI50 (OVCAR-4) of 13.2 µM, a GI50 (DMS-114) of 10.7 µM and a GI50 (LOX IMVI) of 2.88 µM. The GI50 (A549) was 3.31 µM, the GI50 (DMS-273) was 0.191 µM and the GI50 (NCI-H460) was 6.03 µM. For the same compound, the GI50 (NCI-H226) was 12 µM, the GI50 (NCI-H522) was 12 µM and the GI50 (HCT-116) was 10.2 µM. For the same compound, the GI50 (NCI-H23) was 11 µM, the GI50 (HCT-15) was 15.5 µM and the GI50 (KM12) was 10.5 µM. For the same compound, the GI50 (HT-29) was 14.5 µM, the GI50 (SNB-78) was 17 µM and the GI50 [7] was 1.62 µM. It also gave a GI50 (SF-539) of 12 µM, a GI50 (SNB-75) of 12.3 µM and a GI50 (SF-295) of 4.07 µM. For the same compound, the GI50 (U-251) was 14.5 µM, the GI50 (SF-268) was 13.8 µM and the GI50 (MCF7) was 12.3 µM. The GI50 (MDA-MB-231) was 1580 nM, the GI50 [8] was 11 µM and the GI50 [9] was 15.8 µM. It also gave a GI50 [10] of 295 nM, a logP [11] of 4.3 and a Ki [12] of 0.082 µM. For the same compound, the Ki [13] was 1.3 nM.
